Laboratory results: ChEMBL document CHEMBL3407471, “Development of potent inhibitors of pyocyanin production in Pseudomonas aeruginosa” (J Med Chem, 2015)
The source made the active and inactive calls. How the calls were made is not given here.

Assays:
Pseudomonas aeruginosa [1] = test: Antimicrobial activity against wild-type Pseudomonas aeruginosa PA14; assay type: functional
Pseudomonas aeruginosa [2] = test: Inhibition of quorum sensing activity in wild-type Pseudomonas aeruginosa PA14 assessed as inhibition of pyocyanin production at 100 uM by spectrophotometry relative to control; assay type: functional
Summary of the method: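 Wild-type P. aeruginosa PA14 cultures exposed to compound at 100 μM. Pyocyanin read as absorbance at 695 nm. Efficacy scaled so that wild-type pyocyanin level = 0% and absorbance equal to background medium = 100%.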

Row | Structure (SMILES) | Activity (Pseudomonas aeruginosa [1]) | Efficacy (Pseudomonas aeruginosa [2])
1 | CCCCCCCCCCCC(=O)Nc1ccccn1 | inactive | 55%
2 | CCCCCCCCCCCC(=O)Nc1c(F)c(F)nc(F)c1F | inactive | -12%
3 | CCCCCCCCCCCCNC(=O)c1ccncc1 | inactive | 13%
4 | CCCCCCCCCCCC(=O)Nc1cc(C)nc2ccccc12 | inactive | -24%
5 | O=C(CCCCCOc1c(F)cccc1F)Nc1ccnc(C(F)(F)F)c1 | inactive | 66%
6 | O=C(CCCCC#Cc1cccc(F)c1)Nc1ccnc(C(F)(F)F)c1 | inactive | 97%
7 | CCCCCCCCCCCC(=O)Nc1ccc2oc3c(c2c1)CCCC3 | inactive | 6.1%
8 | O=C(CCCCCOc1cccc(Br)c1)Nc1ccncn1 | inactive | 27%
9 | O=C(CCCCOc1cccc(Br)c1)Nc1ccnc(C(F)(F)F)c1 | inactive | 95%
10 | CCCCCCCCCCCC(=O)NCc1ccncc1 | inactive | 7.7%
11 | COc1cc(NC(=O)CCCCCCCOc2cccc(Br)c2)ccn1 | inactive | 60%
12 | CCCCCCCCCCCC(=O)Nc1ccnc(Br)c1 | inactive | 34%
13 | COc1cc(NC(=O)CCCCCOc2cccc(Br)c2)nc(OC)n1 | inactive | 15%
14 | CCCCCCCCCCCCNC(=O)Cc1c[nH]c2ccccc12 | inactive | 0.6%
15 | CCCCCCCCCCCC(=O)Nc1ccc2c(c1)c1ccccc1n2CC | inactive | -1%
16 | CCCCCCCCCC(=O)CC(=O)Nc1ccccn1 | inactive | 44%
17 | O=C(CCCCCOc1cccc(Br)c1)Nc1cccc(C(F)(F)F)c1 | inactive | 62%
18 | CCCCCCCCCC(=O)CC(=O)Nc1ccnc(F)c1 | inactive | -8.5%
19 | CCCCCCCCCCCCCCCCOC(=O)C1COc2ccccc21 (stereo not drawn) | inactive | 1.5%
20 | CCCCCCCCCCCC(=O)Nc1ccnc(C(F)(F)F)c1 | inactive | 27%
21 | O=C(CCCCCOc1ccc(Br)cc1)Nc1ccnc(C(F)(F)F)c1 | inactive | 88%
22 | COc1nccc(NC(=O)CCCCCOc2cccc(Br)c2)n1 | inactive | 16%

Row | Structure (SMILES) | Activity (Pseudomonas aeruginosa [1]) | Efficacy (Pseudomonas aeruginosa [2])
23 | O=C(CCCOc1cccc(Br)c1)Nc1ccnc(C(F)(F)F)c1 | inactive | 43%
24 | O=C(CCCCCOc1ccccc1O)Nc1ccnc(C(F)(F)F)c1 | inactive | 95%
25 | Cc1cccc(OCCCCCC(=O)Nc2ccnc(C(F)(F)F)c2)c1 | inactive | 81%
26 | CCCCCCCCCCCCNC(=O)c1cc2ccccc2n1C | inactive | -9.2%
27 | O=C(CCCCCOc1cccc(Br)c1)Nc1ccnc(F)c1 | inactive | 31%
28 | O=C(CCCCCOc1ccc(F)cc1F)Nc1ccnc(C(F)(F)F)c1 | inactive | 49%
29 | CCCCCCCCCCCC(=O)Nc1ccc2[nH]ccc2c1 | inactive | -11%
30 | O=C(CCCCCOc1cccc(Br)c1)Nc1ccncc1 | inactive | 53%
31 | CCCCCCCCCCCCNC(=O)c1c[nH]c2ccccc12 | inactive | 4.4%
32 | COc1cc(NC(=O)CCCOc2cccc(Br)c2)ccn1 | inactive | 20%
33 | O=C(CCCOc1cccc(Br)c1)Nc1ccnc(F)c1 | inactive | 32%
34 | O=C(CCCCCOc1cccc(O)c1)Nc1ccnc(C(F)(F)F)c1 | inactive | 70%
35 | N#Cc1cccc(OCCCCCC(=O)Nc2ccnc(C(F)(F)F)c2)c1 | inactive | 0.48%
36 | O=C(CCCCCSc1cccc(F)c1)Nc1ccnc(C(F)(F)F)c1 | inactive | 94%
37 | COc1cc(NC(=O)CCCCCOc2cccc(Br)c2)ccn1 | inactive | 73%
38 | CCCCCCCCCC(=O)CC(=O)Nc1ncccn1 | inactive | -0.51%
39 | CCCCCCCCCCCC(=O)Nc1cnccn1 | inactive | -38%
40 | O=C(CCCCCOc1cccc(I)c1)Nc1ccnc(C(F)(F)F)c1 | inactive | 95%
41 | COc1cc(NC(=O)CCCCCCOc2cccc(Br)c2)ccn1 | inactive | 75%
42 | O=C(CCCCCOc1cccc(Br)c1)Nc1cc(C(F)(F)F)cc(C(F)(F)F)c1 | inactive | 44%
43 | CCCCCCCCCCCC(=O)O/N=C1\COc2ccccc21 | inactive | 12%
44 | O=C(CCCCCOc1cccc(Br)c1)Nc1ccncc1C(F)(F)F | inactive | 15%

Row | Structure (SMILES) | Activity (Pseudomonas aeruginosa [1]) | Efficacy (Pseudomonas aeruginosa [2])
45 | CCCCCCCCCC(=O)CC(=O)Nc1ccncn1 | inactive | 64%
46 | COc1cc(NC(=O)CCCCCOc2cccc(Br)c2)ncn1 | inactive | 41%
47 | CCCCCCCCCC(=O)CC(=O)Nc1cccnc1 | inactive | 10%
48 | CCCCCCCCCCCC(=O)Nc1ccncc1C(F)(F)F | inactive | -17%
49 | COc1cc(NC(=O)CCCCOc2cccc(Br)c2)ccn1 | inactive | 81%
50 | CCCCCCCCCCCC(=O)N1CCN(c2ccncc2)CC1 | inactive | -42%
51 | COc1cc(NC(=O)CC(=O)CCCOc2cccc(Br)c2)ccn1 | inactive | 40%
52 | CCCCCCCCCCCC(=O)Nc1ncccn1 | inactive | 23%
53 | CCCCCCCCCCCC(=O)Nc1ccncc1 | inactive | 28%
54 | O=C(CCCCCCOc1cccc(Br)c1)Nc1ccnc(C(F)(F)F)c1 | inactive | 23%
55 | O=C(CCCCCOc1cccc(C(F)(F)F)c1)Nc1ccnc(C(F)(F)F)c1 | inactive | 59%
56 | O=C(CCCCCNc1cccc(F)c1)Nc1ccnc(C(F)(F)F)c1 | inactive | 100%
57 | O=C(CCCCCCc1cccc(F)c1)Nc1ccnc(C(F)(F)F)c1 | inactive | 96%
58 | O=C(CCCCCOc1cccc(Br)c1)Nc1ccnc(Cl)c1 | inactive | 89%
59 | CCCCCCCCCCCC(=O)Nc1ccnc(C)c1 | inactive | -19%
60 | O=C(CCCCCOc1ccccc1F)Nc1ccnc(C(F)(F)F)c1 | inactive | 78%
61 | CCCCCCCCCC(=O)CC(=O)Nc1ccnc(OC)c1 | inactive | 24%
62 | O=C(CCCCCOc1cccc(Cl)c1)Nc1ccnc(C(F)(F)F)c1 | inactive | 101%
63 | O=C(CCCCCOc1ccccc1Br)Nc1ccnc(C(F)(F)F)c1 | inactive | 94%
64 | CCCCCCCCCCCC(=O)OCc1ccncc1 | inactive | -15%
